# According to ChEMBL document CHEMBL1138488, “Synthesis and biological evaluation of 3,3-difluoropyridine-2,4(1H,3H)-dione and 3-deaza-3-fluorouracil base and nucleoside derivatives” (J Med Chem, 2009):
# Activity calls are given as the source filed them. The calls are words filed in the database; no cut-off is given here.
# Columns and labels:
# Vaccinia virus = assay: Antiviral activity against Vaccinia virus infected in HEL cells assessed as inhibition of virus-induced cytopathic effect at <=100 uM; type: functional, organism-based; details: Orthopoxvirus vaccinia
# Human betaherpesvirus 5 [1] = assay: Antiviral activity against HCMV AD169 infected in HEL cells assessed as inhibition of virus-induced cytopathic effect at <=100 uM; type: functional, organism-based
# Method in brief: (§1)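 Confluent cell monolayers were inoculated with 100 CCID₅₀ of virus, and virus was adsorbed for 1 h. Residual virus was then removed and cells were incubated with serial compound concentrations ([…], ... µM). Cytopathicity was scored once it reached completion in untreated virus-infected control cultures.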
# L1210 = assay: Cytostatic activity against mouse L1210 cells at <=500 uM after 2 days by Coulter counting analysis; type: ADME, cell-based; details: l1210, 48 h
# Method in brief: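 Murine leukemia L1210 cells were seeded at 50000 cells per well with varying compound concentrations. Viable cell number was counted by Coulter counter after 2 days.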
# Human alphaherpesvirus 2 = assay: Antiviral activity against HSV2 strain G infected in HEL cells assessed as virus-induced cytopathic effect at <=100 uM; type: functional, organism-based
# Punta Toro virus = assay: Antiviral activity against Punta Toro virus infected in african green monkey Vero cells assessed as inhibition of virus-induced cytopathic effect at <=100 uM; type: functional, organism-based; method in brief: as §1
# Coxsackievirus B4 = assay: Antiviral activity against Coxsackievirus B4 infected in human HeLa cells assessed as inhibition of virus-induced cytopathic effect at <=100 uM; type: functional, organism-based; method in brief: as §1
# Human alphaherpesvirus 1 [2] = assay: Antiviral activity against acyclovir-resistant […] kinase-deficient HSV1 KOS infected in HEL cells assessed as virus-induced cytopathic effect at <=100 uM; type: functional, organism-based
# [3] = tested on: Moloney murine sarcoma virus; assay: Antiviral activity against Moloney sarcoma virus replication infected in mouse […] cells assessed as virus-induced transformation of cells at <=100 uM measured on day 6 postinfection; type: functional, organism-based
# Method in brief: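 Murine C3H/3T3 embryo fibroblasts were grown to confluency and infected with Moloney murine sarcoma virus at 75 focus-forming units. Compound concentrations were then added, and virus-induced transformation was examined microscopically at day 6 postinfection.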
# Human alphaherpesvirus 3 [4] = assay: Antiviral activity against thymidine kinase deficient Varicella zoster virus 07/1 infected in human HEL cells assessed as inhibition of virus-induced cytopathic effect at <=100 uM; type: functional, organism-based; method in brief: as §1
# [5] = tested on: Mammalian orthoreovirus 3; assay: Antiviral activity against Reovirus 3 infected in african green monkey Vero cells assessed as inhibition of virus-induced cytopathic effect at <=100 uM; type: functional, organism-based
# [6] = tested on: Human immunodeficiency virus 2; assay: Antiviral activity against HIV2 ROD replication in human CEM cells assessed as virus-induced giant cell formation at <=100 uM after 4 days; type: functional, organism-based; details: CCRF-CEM
# Method in brief: (§2)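 CEM cells (~3 × 10⁵ cells/cm³) were infected with 100 CCID₅₀/mL of HIV-1(III_B) or HIV-2(ROD) and seeded into wells containing compound dilutions. After 4 days at 37 °C, virus-induced giant cell formation was examined microscopically.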
# Human betaherpesvirus 5 [7] = assay: Antiviral activity against HCMV Davis infected in HEL cells assessed as inhibition of virus-induced cytopathic effect at <=100 uM; type: functional, organism-based; method in brief: as §1
# [8] = tested on: Vesicular stomatitis virus; assay: Antiviral activity against Vesicular stomatitis virus infected in HEL cells assessed as inhibition of virus-induced cytopathic effect at <=100 uM; type: functional, organism-based
# [9] = tested on: Vesicular stomatitis virus; assay: Antiviral activity against Vesicular stomatitis virus infected in human HeLa cells assessed as inhibition of virus-induced cytopathic effect at <=100 uM; type: functional, organism-based
# CCRF-CEM = assay: Cytostatic activity against human CEM cells at <=500 uM after 3 days by Coulter counting analysis; type: cell-based; details: 72 h
# Method in brief: (§3)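 Molt4/C8 or CEM lymphocytes were seeded at 75000 cells per well with varying compound concentrations. Viable cells were counted by Coulter counter after 3 days. CC₅₀ is the concentration inhibiting cell proliferation by 50%.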
# Sindbis virus = assay: Antiviral activity against Sindbis virus infected in african green monkey Vero cells assessed as inhibition of virus-induced cytopathic effect at <=100 uM; type: functional, organism-based; method in brief: as §1
# [10] = tested on: Human immunodeficiency virus 1; assay: Antiviral activity against HIV1 3B replication in human CEM cells assessed as virus-induced giant cell formation at <=100 uM after 4 days; type: functional, organism-based; details: CCRF-CEM; method in brief: as §2
# Human alphaherpesvirus 3 [11] = assay: Antiviral activity against thymidine kinase expressing Varicella zoster virus Oka infected in human HEL cells assessed as inhibition of virus-induced cytopathic effect at <=100 uM; type: functional, organism-based; method in brief: as §1
# Human alphaherpesvirus 1 [12] = assay: Antiviral activity against HSV1 KOS infected in HEL cells assessed as virus-induced cytopathic effect at <=100 uM; type: functional, organism-based
# Human respirovirus 3 = assay: Antiviral activity against Parainfluenza virus type 3 infected in african green monkey Vero cells assessed as inhibition of virus-induced cytopathic effect at <=100 uM; type: functional, organism-based; method in brief: as §1
# [13] = tested on: Respiratory syncytial virus; assay: Antiviral activity against Respiratory syncytial virus infected in human HeLa cells assessed as inhibition of virus-induced cytopathic effect at <=100 uM; type: functional, organism-based; method in brief: as §1
# [14] = Cytostatic activity against human Molt4/C8 cells at <=500 uM after 3 days by Coulter counting analysis; type: ADME, cell-based; details: molt-4, 72 h; method in brief: as §3
Structure (SMILES),Activity (Vaccinia virus),Activity (Human betaherpesvirus 5 [1]),Activity (L1210),Activity (Human alphaherpesvirus 2),Activity (Punta Toro virus),Activity (Coxsackievirus B4),Activity (Human alphaherpesvirus 1 [2]),Activity [3],Activity (Human alphaherpesvirus 3 [4]),Activity [5],Activity [6],Activity (Human betaherpesvirus 5 [7]),Activity [8],Activity [9],Activity (CCRF-CEM),Activity (Sindbis virus),Activity [10],Activity (Human alphaherpesvirus 3 [11]),Activity (Human alphaherpesvirus 1 [12]),Activity (Human respirovirus 3),further results
NC(=O)Cc1ccn([C@H]2C[C@H](O)[C@@H](CO)O2)c(=O)c1F,inactive,inactive,Not Active,inactive,inactive,inactive,inactive,inactive,inactive,inactive,inactive,inactive,inactive,inactive,Not Active,inactive,inactive,inactive,inactive,inactive,Activity [13]: inactive; Activity [14]: Not Active
NC(=O)Cc1ccn([C@@H]2O[C@H](CO)[C@@H](O)[C@@H]2O)c(=O)c1F,inactive,inactive,Not Active,inactive,inactive,inactive,inactive,inactive,inactive,inactive,inactive,inactive,inactive,inactive,Not Active,inactive,inactive,inactive,inactive,inactive,Activity [13]: inactive; Activity [14]: Not Active
O=c1c(F)c(O)ccn1[C@H]1C[C@H](O)[C@@H](CO)O1,inactive,inactive,Not Active,inactive,inactive,inactive,inactive,inactive,inactive,inactive,inactive,inactive,inactive,inactive,Not Active,inactive,inactive,inactive,inactive,inactive,Activity [13]: inactive; Activity [14]: Not Active
CC1(O)C=CN([C@H]2C[C@H](O)[C@@H](CO)O2)C(=O)C1(F)F (stereo partly drawn),inactive,inactive,Not Active,inactive,inactive,inactive,inactive,inactive,inactive,inactive,inactive,inactive,inactive,inactive,Not Active,inactive,inactive,inactive,inactive,inactive,Activity [13]: inactive; Activity [14]: Not Active
NC(=O)Cc1ccn([C@@H]2O[C@H](CO)[C@@H](O)[C@H]2O)c(=O)c1F,inactive,inactive,Not Active,inactive,inactive,inactive,inactive,inactive,inactive,inactive,inactive,inactive,inactive,inactive,Not Active,inactive,inactive,inactive,inactive,inactive,Activity [13]: inactive; Activity [14]: Not Active
C#CC1(O)C=CN([C@H]2C[C@H](O)[C@@H](CO)O2)C(=O)C1(F)F (stereo partly drawn),inactive,inactive,Not Active,inactive,inactive,inactive,inactive,inactive,inactive,inactive,inactive,inactive,inactive,inactive,Not Active,inactive,inactive,inactive,inactive,inactive,Activity [13]: inactive; Activity [14]: Not Active
C#CC1(O)C=CN([C@@H]2O[C@H](CO)[C@@H](O)[C@H]2O)C(=O)C1(F)F (stereo partly drawn),inactive,inactive,Not Active,inactive,inactive,inactive,inactive,inactive,inactive,inactive,inactive,inactive,inactive,inactive,Not Active,inactive,inactive,inactive,inactive,inactive,Activity [13]: inactive; Activity [14]: Not Active
O=C1N([C@H]2C[C@H](O)[C@@H](CO)O2)C=CC(O)(c2ccccc2)C1(F)F (stereo partly drawn),inactive,inactive,Not Active,inactive,inactive,inactive,inactive,inactive,inactive,inactive,inactive,inactive,inactive,inactive,Not Active,inactive,inactive,inactive,inactive,inactive,Activity [13]: inactive; Activity [14]: Not Active
O=C1N([C@@H]2O[C@H](CO)[C@@H](O)[C@H]2O)C=CC(O)(c2ccccc2)C1(F)F (stereo partly drawn),inactive,inactive,Not Active,inactive,inactive,inactive,inactive,inactive,inactive,inactive,inactive,inactive,inactive,inactive,Not Active,inactive,inactive,inactive,inactive,inactive,Activity [13]: inactive; Activity [14]: Not Active
